dFosB act = activators of delta FosB homodimer, primary screen, biochemical, fluorescence polarization, TAMRA-CDK5 oligo, single point. 0.99% of 340,000 active. Protein FosB (Mus musculus), P13346. AID 493131, 2011. purified delta FosB; percent of positive-control signal above neutral wells. activation, % at 25 µM;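 active means mean activation above about 17%, with every replicate also reaching it, limit read from the data, passing the limit was not always enough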
Target sequence (P13346 whole entry, looked up): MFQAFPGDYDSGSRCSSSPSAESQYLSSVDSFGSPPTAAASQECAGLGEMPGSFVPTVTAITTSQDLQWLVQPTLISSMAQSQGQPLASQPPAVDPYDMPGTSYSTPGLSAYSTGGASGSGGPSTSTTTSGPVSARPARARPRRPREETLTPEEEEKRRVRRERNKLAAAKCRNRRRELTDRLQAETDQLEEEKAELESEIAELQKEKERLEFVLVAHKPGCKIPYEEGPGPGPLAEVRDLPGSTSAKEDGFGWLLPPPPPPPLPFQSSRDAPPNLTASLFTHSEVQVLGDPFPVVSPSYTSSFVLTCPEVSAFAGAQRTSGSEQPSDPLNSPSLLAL
CDK5 p35 inh = inhibitors of human CDK5/p35 kinase, primary screen, biochemical, single concentration; Cyclin-dependent kinase 5 (Homo sapiens) + Cyclin-dependent kinase 5 activator 1 (Homo …; Recombinant CDK5/p35, ADP-Glo luminescence, 60 min; inhibition, % at 10 µM; 0.01% of 330,000 active; AID 488839, 2010;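 active means highest replicate inhibition of at least 50% and at least 75% of replicates reaching 50%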;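 further: plate controls were DMSO neutral control for no effect and GW8510 at 10 µM for full effect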
SR-BI DiI-HDL act = activators of SR-BI mediated DiI-HDL uptake, primary screen, ldlA[mSR-BI] CHO cells, DiI fluorescence; 3 h; 100 = double the neutral-control signal; activation, % at 12.5 µM; 0.096% of 320,000 active;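 active means mean replicate activation of at least 60% and every replicate at or above 60%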;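 further: 0% = median plate neutral-control signal and 100% = twice that signal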
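material = CHO ldlA[mSR-BI] cells | medium = Ham's F12 with 0.5% BSA, HEPES 25 mM, pH 7.4 | reagent = fluorescent DiI-HDL, 10 µg/mL final | compound dosing = single-point compound dose | incubation = 3 h, 37 °C | measured by = bottom-read fluorescence, 550/595 nm | measure = HDL uptake via cellular fluorescence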
SR-BI HDL uptake = inhibitors of SR-BI mediated HDL lipid uptake, primary screen, ldlA[mSR-BI] cells, fluorescence, single point; Scavenger receptor class B member 1 (Mus musculus), Q61009; inhibition, % at 12.5 µM; ldlA[mSR-BI] CHO cells, DiI-HDL uptake fluorescence, 3 h; 0.96% of 320,000 active;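 active means mean replicate inhibition of at least 70% and a set share of replicates each scoring 70 or more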;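 further: 0% = median of neutral control wells and 100% = median of positive control wells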
* marks the source's active call; other numbers are inactive results; ? = inconclusive; . = no result given. Only some compounds are listed: those with a hit (about 2% of all), similar ones and a draw of the others.

SMILES	dFosB act	CDK5 p35 inh	SR-BI DiI-HDL act	SR-BI HDL uptake
CC(=O)NCCC(=O)Nc1cc(S(=O)(=O)N2CCOCC2)ccc1N1CCCC1	8	-1	-3	3
Cc1n[nH]c(C)c1Sc1ccccc1N=Cc1cc(Cl)cc([N+](=O)[O-])c1O	51*	2	-4	4
CCN(CC(=O)NCc1cccs1)C(=O)c1cccc(S(=O)(=O)NCc2ccccc2)c1	-3	0	-18	18
COc1ccc(-c2cc(C(=O)NCC(c3ccco3)N(C)C)c3ccccc3n2)cc1OC (stereo not drawn)	-10	-3	-64	64
Cc1nn(CC(=O)NC(C)c2ccccc2)c(=O)c2ccccc12 (stereo not drawn)	-4	2	-5	5
CC(C)Nc1ccc(Nc2ccnc3cc4ccccc4cc23)cc1	68*	-8	-77	77*
N#C/C(=C\Nc1ccccc1O)c1nc2ccccc2o1	-1	1	-113	113*
COc1cc(NC(=S)NN2CCN(C)CC2)cc(OC)c1OC	-6	0	26	-21
COc1ccc(CC(=O)Nc2ccc(N3CCN(c4ccc(OC)cc4)CC3)c(C#N)c2)cc1	3	-1	-78	78*
COc1cc(OC)cc(-c2c(-c3cccs3)c3cc(-c4ccc5cc[nH]c5c4)ccc3n2C)c1	1	0	-109	109*
COc1ccccc1N(C)S(=O)(=O)c1ccc(C(=O)NNC(=O)c2ccccc2O)cc1	8	2	-126	126*
COc1ccc(CCNC(=O)c2cccc(NC(=O)CC3SC(N4CCCCC4)=NC3=O)c2)cc1OC (stereo not drawn)	-9	0	-78	78*
Cc1c(C(c2ccc(C(=O)O)cc2)c2c(C)n(C)n(-c3ccccc3)c2=O)c(=O)n(-c2ccccc2)n1C	-6	0	-76	76*
CCOc1ccc(NC(=O)CN(C)C(=O)c2cccnc2Sc2ccc(Cl)cc2)cc1OCC	-17	-7	82*	-82
COc1ccc2sc(-c3ccc(S(C)(=O)=O)cc3)c(-c3ccc(SC)cc3)c2c1	-9	0	-53	53
NC(=S)NN=C(c1ccc(F)cc1)C1CC1	0	1	-90	90*
CC(=O)N1CCc2cc(S(=O)(=O)N3CCc4ccccc43)ccc21	-2	-10	-22	22
O=C(Nc1ccc(O)cc1)c1ccccc1OCc1ccccc1	-5	0	-68	68
CCOc1ccc(/C=N/NC(=O)CN2CCCCC2)cc1OCC	-3	-1	19	-19
COc1cc(C(=O)Oc2ccccc2/C=N/NC(=O)c2ccc(C)c(Cl)c2)cc(OC)c1OC	-3	-5	-115	115*
COC(CNC(=O)c1ccc2nc(-c3ccccc3)c(-c3ccccc3)nc2c1)OC	-27	1	-80	80*
COc1ccc(NC(=O)COc2cccc(-n3cnnn3)c2)cc1	1	1	-20	20
O=C(CN1CCN(CC(=O)Nc2ccc(OCc3ccccc3)cc2)CC1)Nc1ccc(F)cc1	-1	-10	451*	-451
CCOC(=O)c1cc(-c2ccccc2)n(CCC(=O)O)c1C	-2	-1	16	-16
COc1ccccc1CCC(=O)Nc1ccc2c(c1)CN(Cc1ccc(CO)o1)CC2	-7	-2	-77	77*
SMILES	dFosB act	CDK5 p35 inh	SR-BI DiI-HDL act	SR-BI HDL uptake
COc1cc2c(=O)n(CCC(=O)NCC3CCCO3)c(=O)n(CC(=O)Nc3ccc(F)cc3)c2cc1OC (stereo not drawn)	-19	-3	.	.
CCOC(=O)c1c(NC(=O)Nc2ccccc2)sc(C)c1C	-1	1	-85	85*
CCOCCn1c(C)c(C(=O)OCC)c2cc(O)c3ccccc3c21	-13	1	-73	73*
O=S(=O)(c1ccccc1)N1CCN(c2nnnn2-c2ccccc2)CC1	?	0	-2	2
C/C(=N\NC(=O)c1cc(-c2cccnc2)nc2ccccc12)c1ccccc1O	-16	0	-107	107*
CCC1=NN(C(=O)c2ccc([N+](=O)[O-])cc2)C(O)(c2ccccc2)C1 (stereo not drawn)	-1	1	-82	82*
Cc1cc(/C=C\c2ccc3cc(N(C)C)ccc3[n+]2C)c(C)n1-c1ccccc1	7	2	166*	-166
CC(C)(C)NS(=O)(=O)c1ccc(NC(=O)c2cc(-c3ccccc3)nc3ccccc23)cc1	5	-1	-37	37
Cc1ccc(S(=O)(=O)N2CCN(Cc3cc(=O)n4ccccc4n3)CC2)c(C)c1	-13	-3	19	-19
O=C(c1ccncc1)N1N=C(c2ccc(Cl)cc2)CC1c1ccccc1O (stereo not drawn)	-13	0	-82	82*
Cc1cc(NC(=O)c2cc(-c3ccccc3C)nc3ccccc23)no1	1	-1	-45	45
CCN1CCCC1CNC(=O)c1ccc2c(c1)NC(=O)/C(=C\c1ccc(OC)c(OC)c1)S2 (stereo not drawn)	44*	5	-36	36
COCCN(C(=O)COC(=O)c1cccc2ccccc12)c1c(N)n(Cc2ccccc2)c(=O)[nH]c1=O	-8	-1	2	-2
COc1ccc(C(=O)N/N=C/c2cc(Br)ccc2O)cc1OC	?	-6	-120	120*
CCn1c(SCC(=O)c2ccc3c(c2)Cc2ccccc2-3)nnc1-c1ccc(N)cc1	3	0	-77	77*
Cc1ccc(NC(=O)Cn2nnc(C(=O)NCc3cccs3)c2N)cc1Cl	12	0	12	-12
CCOC(=O)C1=C(COC(=O)C2(C)CC2(Cl)Cl)NC(=O)NC1c1ccc(OC)cc1 (stereo not drawn)	-11	3	-73	73*
Cc1cc(C(=O)NNS(=O)(=O)c2cc(C(=O)O)ccc2Cl)c(C)n1-c1ccccc1	-12	0	7	-7
CCN(CC)C(=O)N1CCN(C(=O)N2CCOCC2)CC1	-7	0	2	-2
COc1cc(/C=C(\C#N)C(=O)Nc2ccc(SC(F)F)cc2)cc(OC)c1OC	-4	-1	-86	86*
CC(C)N(C(=O)COC(=O)[C@@H]1CC(O)CN1S(=O)(=O)c1ccc(C(C)(C)C)cc1)C(C)C (stereo partly drawn)	-10	1	24	-24
ONC(=Nc1cccc(C(F)(F)F)c1)c1cccnc1	-2	1	17	-17

Source: PubChem
